Measured values gathered from unrelated publications.
Protocols differ between the studies behind these lines.
MAOB: Amine oxidase [flavin-containing] B (MAOB, Homo sapiens, UniProt P27338)
CA9: Carbonic anhydrase 9 (CA9, Homo sapiens, UniProt Q16790)
EDNRB: Endothelin receptor type B (EDNRB, Homo sapiens, UniProt P24530)
Adora1: Adenosine receptor A1 (Adora1, Rattus norvegicus, UniProt P25099)
CHRM4: Muscarinic acetylcholine receptor M4 (CHRM4, Homo sapiens, UniProt P08173)

SMILES | target | assay | system | setting | inhibition [%]
O=C(Nc1ccc([N+](=O)[O-])cc1)c1ccc([N+](=O)[O-])cc1Cl | MAOB | enzyme activity, inhibitor |  | 1 µM, 20 min | 68
O=C1NC(=S)C(=Cc2cn(-c3ccccc3)nc2-c2ccc(Br)cc2)S1 | CA9 | enzyme activity, inhibitor |  | 1 µM | 66.2
CCN(Cc1ccccc1C(F)(F)F)C(=O)C1CCN(S(=O)(=O)c2ccc3[nH]ncc3c2)CC1 | EDNRB | ligand displacement, radioligand |  | 10 µM | 8
CCCC(C)N1CCCn2c1nc1c2c(=O)n(C)c(=O)n1C (stereo not shown) | Adora1 | ligand displacement, radioligand |  | 25 µM, cell membranes | 19
COc1cc(-c2cc(-c3ccc(N4CCNCC4)cc3)cnc2C)cc(OC)c1OC | Dual specificity tyrosine-phosphorylation-regulated kinase 4 (DYRK4, Homo sapiens, UniProt Q9NR20) | enzyme activity, inhibitor |  | 1 µM | 1
CCN(CC)c1ccc(C2Nc3ccc(C(=O)c4ccccc4)cc3NC3=C2C(=O)CC(C)(C)C3)cc1 (stereo not shown) | CHRM4 | ligand displacement, radioligand |  | 10 µM | -1
N#CC1CSc2[nH]c(=O)sc2C1c1cn(-c2ccccc2)nc1-c1ccc(Br)cc1 (stereo not shown) | CA9 | enzyme activity, inhibitor |  | 10 nM | 28.9
O=C(Nc1ccc(S(=O)(=O)N2CCC(Cl)CC2)cc1)c1ccc([N+](=O)[O-])o1 | EDNRB | ligand displacement, radioligand |  | 10 µM | 3
O=C(Nc1ccc([N+](=O)[O-])cc1Cl)c1ccccc1 | MAOB | enzyme activity, inhibitor |  | 1 µM, 20 min | 25
CCOC(=O)C1CSc2[nH]c(=O)sc2C1c1cn(-c2ccccc2)nc1-c1ccc(C)cc1 (stereo not shown) | CA9 | enzyme activity, inhibitor |  | 10 nM | 18.9
CCOc1ccc(C(=O)Nc2ccc(OC(F)(F)F)cc2)cc1OCC | MAOB | enzyme activity, inhibitor |  | 1 µM, 20 min | 1
Oc1cccc(Nc2nc(-c3ccc(F)cc3F)cs2)c1 | CHRM4 | cell-free assay |  | 10 µM | -2.9
O=C(Nc1ccc([N+](=O)[O-])cc1Cl)c1cc2ccccc2s1 | MAOB | enzyme activity, inhibitor |  | 1 µM, 20 min | 40
CN1CCCn2c1nc1c2c(=O)n(C)c(=O)n1C | Adora1 | ligand displacement, radioligand |  | 25 µM, cell membranes | 28
O=C(c1ccc(Cl)cc1)N(Cc1ccccc1)C1CCCCC1 | Beta-1 adrenergic receptor (ADRB1, Homo sapiens, UniProt P08588) | cell-free assay |  | 10 µM | -27.9
CCC(C)N1CCCn2c1nc1c2c(=O)n(C)c(=O)n1C (stereo not shown) | Adora1 | ligand displacement, radioligand |  | 25 µM, cell membranes | 40

SMILES | target | assay | system | setting | inhibition [%]
Cc1ccc(-c2nn(-c3ccccc3)cc2C2c3sc(=O)[nH]c3SC3C(=O)N(c4ccccc4)C(=O)C32)cc1 (stereo not shown) | CA9 | enzyme activity, inhibitor |  | 10 µM | 77.9
O=C(Nc1ccccc1Cl)c1ccc([N+](=O)[O-])cc1Cl | MAOB | enzyme activity, inhibitor |  | 1 µM, 20 min | 6
CN(C)C1CCN(CC#Cc2nn(C3CCCC3)c3nc(NCc4ccccc4)ncc23)C1 (stereo not shown) | Serine/threonine-protein kinase N1 (PKN1, Homo sapiens, UniProt Q16512) | enzyme activity, inhibitor, FRET |  | 10 µM | 4
CCOC(=O)C1CSc2[nH]c(=O)sc2C1c1cn(-c2ccccc2)nc1-c1ccc(Br)cc1 (stereo not shown) | CA9 | enzyme activity, inhibitor |  | 100 µM | 91.6
COc1cc(N)ccc1NC(=O)c1ccccc1 | MAOB | enzyme activity, inhibitor |  | 1 µM, 20 min | 1
O=C(c1ccc(F)cc1)N(Cc1ccccc1)C1CCCCC1 | EDNRB | cell-free assay |  | 10 µM | 3
CCN(CC)CCNC(=O)C1CCN(c2ccc3nnc(-c4cccc(C)c4)n3n2)CC1 | KCNU1 (Homo sapiens, UniProt A8MYU2) | ion current, inhibitor, patch clamp | HEK293 | 10 µM | 62
O=C(Nc1ccccc1)c1ccc2c(c1)OCO2 | MAOB | enzyme activity, inhibitor |  | 1 µM, 20 min | 80
CCOC(=O)C1CSc2[nH]c(=O)sc2C1c1cn(-c2ccccc2)nc1-c1ccc(Cl)cc1 (stereo not shown) | CA9 | enzyme activity, inhibitor |  | 10 µM | 86.3
N#Cc1cc(Cn2c(N3CCCC3)nc3ccccc32)ccc1F | CHRM4 | ligand displacement |  | 10 µM | -6.19
CCOC(=O)C1CSc2[nH]c(=O)sc2C1c1cn(-c2ccccc2)nc1-c1ccc(OC)cc1 (stereo not shown) | CA9 | enzyme activity, inhibitor |  | 1 µM | 71.4
O=C(Nc1cc(Cl)cc(Cl)c1)c1cc(Cl)ccc1O | MAOB | enzyme activity, inhibitor |  | 1 µM, 20 min | 0
CC(C)N1CCCn2c1nc1c2c(=O)n(C)c(=O)n1C | Adora1 | ligand displacement, radioligand |  | 25 µM, cell membranes | 38
COc1cc(NC(C)=O)c(Cl)cc1C(=O)Nc1nccs1 | Histamine H1 receptor (HRH1, Homo sapiens, UniProt P35367) | cell-free assay |  | 10 µM | -2
COc1ccc(C=NNC(=O)Cn2cnc3ccccc32)c(O)c1 | MAOB | enzyme activity, inhibitor, fluorescence |  | 1 µM | 65
